M5 ag: CHRM5 agonism in calcium assay. P08912. CHO-K1 hM5 cells, Fluo-8 calcium fluorescence; 0% DMSO wells, 100% maximal acetylcholine response. activation, % at 3 µM. actives 0.19% (n = 360,000);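 active = activation above the run's mean over test compounds plus 3 SD, cut at about 23% in these data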;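 also: signal is peak over basal fluorescence ratio across the kinetic read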
M4 ag: agonists of human muscarinic M4 receptor (CHRM4); CHO-K1 hM4/Gqi5, Fluo-8 calcium fluorescence; vehicle 0%, full acetylcholine response 100%; actives 0.14% (n = 360,000); activation, % at 3 µM; P08173;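 active = activation above the run mean over all test wells plus 3 SD, cut at about 32% in these data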;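 also: peak over basal fluorescence ratio per well then scaled between controls; 0% = DMSO wells and 100% = acetylcholine at EC100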
Target sequence (P08173 whole entry, looked up): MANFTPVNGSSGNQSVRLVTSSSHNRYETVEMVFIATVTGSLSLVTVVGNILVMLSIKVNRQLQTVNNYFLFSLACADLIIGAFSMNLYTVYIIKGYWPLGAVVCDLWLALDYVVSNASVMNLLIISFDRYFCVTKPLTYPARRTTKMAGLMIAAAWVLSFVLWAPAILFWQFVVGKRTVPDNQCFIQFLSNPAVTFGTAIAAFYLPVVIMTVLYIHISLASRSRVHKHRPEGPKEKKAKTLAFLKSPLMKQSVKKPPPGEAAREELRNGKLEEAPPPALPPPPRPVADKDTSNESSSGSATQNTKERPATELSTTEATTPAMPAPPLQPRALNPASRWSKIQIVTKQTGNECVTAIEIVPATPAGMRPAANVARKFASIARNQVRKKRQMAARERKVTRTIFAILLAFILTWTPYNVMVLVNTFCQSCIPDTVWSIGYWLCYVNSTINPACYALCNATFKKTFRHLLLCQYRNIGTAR
M4 PAM: positive allosteric modulators of human muscarinic M4 receptor | P08173 | actives 0.4% (n = 360,000) | CHO-K1 hM4/Gqi5, Fluo-8 calcium fluorescence, ACh EC20; 0% = ACh EC20, 100% = maximal ACh | activation, % at 3 µM;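 active = activation above its plate's cutoff, the mean activation of sample wells plus 3 SD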
CHRM5 PAM: potentiates acetylcholine response at human M5 receptor; P08912; CHO-K1 hM5, Fluo-8 calcium, ACh EC20 PAM; 0% = ACh EC20, 100% = ACh EC100; activation, % at 3 µM; actives 0.3% (n = 360,000); AID 624038;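 active = activation above the run cutoff, the mean activation of all test compounds plus 3 SD, cut at about 18% in these data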
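System: CHO-K1 cell line with stable human muscarinic M5 receptor expression | Also added: EC20 acetylcholine as agonist stimulus | Compound: One concentration, 3 µM final (nominal) | Timing: Fluo-8 loading 80 min at 37 °C plus 30 min room temperature | Measured by: Fluo-8 calcium dye fluorescence, kinetic read | Read-out basis: % activation, ACh-normalized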
CHRM5 antagonist: blocks acetylcholine activation of human M5 receptor; CHO-hM5 cells, Fluo-8 calcium fluorescence, ACh EC80; inhibition, % at 3 µM; actives 0.59% (n = 360,000);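 active = inhibition above a per-plate cutoff, the mean of that plate's test compounds plus 3 SD, cut at about 27% in these data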;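 also: 0% = acetylcholine EC80 with DMSO and 100% = DMSO without agonist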
CHRM4 antagonist: CHRM4 antagonism in calcium assay | P08173 | CHO-hM4 cells, ACh EC80, Fluo-8 calcium fluorescence | inhibition, % at 3 µM | actives 0.73% (n = 360,000) | AID 624125;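 active = inhibition above its plate's cutoff, the mean inhibition of sample wells plus 3 SD, cut at about 27% in these data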;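 also: 0% = acetylcholine EC80 with DMSO and 100% = DMSO without agonist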
Active calls of the source: *. Compounds with a hit are over-represented: about 1.9% of the library has one in this group of screens.

SMILES | M5 ag | M4 ag | M4 PAM | CHRM5 PAM | CHRM5 antagonist | CHRM4 antagonist
CCOC(=O)C1CCCN(C(=O)CCCn2nnnc2CN2CCC(C)CC2)C1 (stereo not drawn) | 1 | 1 | 2 | 4 | -3 | -11
O=C(CCCCCn1c(=O)[nH]c2ccsc2c1=O)N1CCCCC1 | -8 | 1 | 4 | -9 | 5 | 0
Oc1ccc(N=C/C=C/c2cccc(Br)c2)cc1-c1nc2ccccc2s1 | 3 | 0 | 32* | -3 | 8 | -1
Cn1cnnc1SCCC(=O)Nc1ccccc1 | 7 | 1 | 38* | 3 | -2 | 7
Cc1cccc(C)c1NC(=O)C(c1ccc(C#N)cc1)n1c(=O)c(-c2ccccc2)nc2ccccc21 (stereo not drawn) | 1 | 2 | 23* | 7 | -7 | -3
Cc1ccc(NC(=S)Nc2ccc(S(=O)(=O)N3CCOCC3)cc2)cc1S(=O)(=O)N1CCOCC1 | -5 | 1 | -3 | -3 | -9 | -11
COc1ccc2ccccc2c1-c1sc(Nc2ccccc2)n[n+]1-c1ccc(F)cc1 | 28* | 32* | -8 | -33 | 35* | 9
CC(C)(C)OC(=O)NCCCCCNC(=O)c1nc[nH]c1C(=O)NCc1ccc(CNC(=O)OC(C)(C)C)cc1 | 2 | 34* | -17 | -38 | 33* | 54*
Cc1ccc2nc(NC(=O)C3CCN(S(=O)(=O)c4cc([N+](=O)[O-])ccc4Cl)CC3)sc2c1 | -2 | 8 | -9 | -13 | 30* | 26
COc1ccc(Oc2cn[nH]c2-c2ccc(O)cc2O)cc1 | 6 | 6 | 13 | 2 | 0 | 11
O=C(Nc1cc(Cl)ccc1O)C1CC(c2ccccc2Cl)=NO1 (stereo not drawn) | 0 | 7 | -4 | 0 | 8 | 2
C[N+](C)=C1SCC(C)(/C=N/O)S1 (stereo not drawn) | 10 | 2 | -8 | 8 | -5 | 7
CCN(CC)CCNC1=NCCn2c1cc1cc(OC)ccc12 | -10 | 0 | 4 | 20* | 1 | -4
Cc1cc(C)cc(-n2c(=O)c3sccc3n(CC(=O)NCc3ccco3)c2=O)c1 | -1 | 0 | 28 | 22* | 6 | 23
CN(C)S(=O)(=O)c1ccc2c(c1)c(=O)c(C(=O)N1CCN(c3ccccn3)CC1)cn2C | 1 | 0 | 6 | -6 | 4 | -8
Cc1cc(-c2ccccc2)[nH]c(=O)c1S(=O)(=O)c1ccc(Cl)cc1 | 2 | 0 | 6 | -3 | 4 | 5
CCc1ccc(C(=O)COC(=O)CNC(=O)C2CCCCC2)cc1 | 2 | 1 | -3 | 3 | -4 | -2
CCOc1ccc(CC(=O)N2N=C(C)CC2(O)C(F)(F)F)cc1 (stereo not drawn) | -2 | 1 | -2 | -4 | 4 | 2
CN(C)c1cc[n+](CC(=O)N2c3ccccc3Sc3ccccc32)cc1 | -15 | 0 | -26 | -10 | 14 | 48*
CCCCC[C@H](C)N1C[C@H](COCc2ccccc2)Oc2cc(N3CCC[C@H]3CO)ccc2S1(=O)=O | -1 | 2 | -7 | -8 | 0 | 11
CSc1nnc(SCC(=O)Nc2ccc3[nH]c(=O)[nH]c3c2)s1 | 2 | 0 | 10 | 4 | 5 | 2
O=c1[nH]c(C2CCN(S(=O)(=O)c3ccc4c(c3)OCCO4)CC2)nc2c1nnn2Cc1ccccc1 | -1 | 0 | -21 | 5 | 2 | 90*
O=C(c1ccccc1)N(Cc1ccccc1)Cc1ccccc1 | -1 | 0 | -3 | 0 | -1 | 10
O=C(O)c1cccc(Cn2cc(Br)cn2)c1 | -2 | 1 | 12 | 9 | -5 | -7
CC(=O)SC1CC(=O)N(c2c(C)cccc2C)C1=O (stereo not drawn) | 5 | 0 | 1 | 21* | 0 | 4
SMILES | M5 ag | M4 ag | M4 PAM | CHRM5 PAM | CHRM5 antagonist | CHRM4 antagonist
COc1cccc(NC(=O)c2cc3ccccc3cc2OC)c1 | -5 | 1 | -1 | -6 | 10 | 3
COC(=O)c1ccc(/C=C(\C#N)c2nc3ccccc3s2)cc1 | 4 | 6 | 2 | 1 | -6 | -2
Cc1cc(-c2csc(NC(=O)c3ccc(C#N)cc3)n2)c(C)n1Cc1ccco1 | 3 | 1 | 25* | 6 | 7 | 15
COc1cccc(C(C(=O)NC2CCCC2)N(C(=O)c2ccco2)C2CC2)c1OC (stereo not drawn) | -3 | 1 | 1 | -3 | 0 | 8
C#CCNC(=O)C[C@@H]1C[C@@]2(C(=O)OC)CCCCC=C2N(Cc2ccco2)C1=O | 7 | 1 | 6 | 14 | -17 | -2
CN(C)CCCN1c2ccccc2CCc2ccccc21 | -2 | 2 | -17 | -19 | 80* | 70*
O=S(=O)(c1cccs1)N1CCN(c2ccnc3cc(Cl)ccc23)CC1 | -10 | -1 | -17 | -20 | 6 | 100*
Cc1cc(C)n(-c2nnc(NC34CC5CC(CC(C5)C3)C4)nn2)n1 | -1 | 0 | 13 | 11 | 10 | 8
COc1ccccc1N1CCN(C2CCCN(C(=O)c3oc(C)cc3C)C2)CC1 (stereo not drawn) | -8 | 1 | -1 | -14 | 57* | 0
CCc1cc2c3c(c1)C(C)CC(C)(C)N3C(=O)C2=O (stereo not drawn) | 26* | -2 | -1 | 0 | -9 | 8
CCOc1cc(/C=C2\COc3ccccc3C2=O)cc(Br)c1OCC(=O)N(C)C | 3 | 20 | -11 | -4 | 14 | 29*
Cc1ccccc1CCN(C(=O)Cn1nnc2ccccc21)C(C(=O)NCC1CCCO1)c1nc2ccccc2n1C (stereo not drawn) | -3 | 0 | -5 | -3 | -1 | 5
N#Cc1c(N)c(C#N)c(-c2ccc3c(c2)OCO3)c2c1CCCC2 | -3 | 0 | 39* | 23* | -18 | 1
CCc1ccc(-c2cc(C)no2)cc1S(=O)(=O)N1CCOc2ccccc21 | -4 | 1 | -9 | -6 | 0 | -3
COc1ccc(S(=O)(=O)Nc2cc3c4c(c2)CCN4C(=O)CC3)cc1C | 0 | 3 | -3 | -3 | 10 | 0
